Laboratory results published in ChEMBL document CHEMBL1132144, “Synthesis of 9-O-substituted derivatives of 9-hydroxy-5, 6-dimethyl-6H-pyrido[4,3-b]carbazole-1-carboxylic acid (2-(dimethylamino)ethyl)amide and their 10- and 11-methyl analogues with improved antitumor activity” (J Med Chem, 1999).

How the values were obtained:
[1] = tested on: Mus musculus; assay: Long-term survivors among 10 mice infected with P388 leukemia, scored on day 60 at 10 mg/kg dose; format: functional
[2] = tested on: Mus musculus; assay: Long-term survivors among 10 mice infected with P388 leukemia, scored on day 60 at 20 mg/kg dose; format: functional
[3] = tested on: Mus musculus; assay: Percent median survival time of mice injected with P388 leukemia, at a subcutaneous compound dose of 20 mg/kg; format: functional
[4] = tested on: Mus musculus; assay: Percent median survival time of mice injected with P388 leukemia, at a subcutaneous compound dose of 10 mg/kg; format: functional
[5] = tested on: B16; assay: Inhibition of murine B16 melanoma cell proliferation measured by the MTT assay; format: functional, cell-based; details: Mus musculus
In short: (§1)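 Murine L1210 leukemia and B16 melanoma cells were grown in RPMI 1640 with 10% fetal calf serum, 2 mM L-glutamine, penicillin/streptomycin and 10 mM HEPES (pH 7.4). Cells were exposed to nine serial drug dilutions in triplicate for about four doubling times (L1210 48 h, B16 96 h), then read by microculture tetrazolium (MTT) assay. IC50 is the concentration halving optical density versus untreated controls, averaged over ≥2 independent experiments.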

[6] = tested on: Mus musculus; assay: Percent median survival time of mice injected with B16 melanoma, at a intraperitoneal compound dose of 2.5 mg/kg
[7] = tested on: L1210; assay: Inhibition of murine L1210 leukemia cell proliferation measured by the MTT assay; format: functional, cell-based; details: Mus musculus; in short: as §1
[8] = tested on: Mus musculus; assay: Long-term survivors among 7 mice infected with B16 melanoma, scored on day 90 at 80 mg/kg dose
[9] = tested on: Mus musculus; assay: Percent median survival time of mice intraperitoneally injected with P388 leukemia was determined from tested at 160 mg/kg at day1,5,9 dose to that of control; format: functional; details: route intraperitoneal
In short: (§2)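 P388 leukemia in B6D2F1 mice (groups of 6–7), 10^6 cells inoculated ip on day 0. Dihydrochloride salts were dissolved in water and given iv on day 1 or on days 1, 5, 9. Three doses were tested, then five if active. %T/C = median survival treated/control × 100, reported at the optimal dose (no toxic death, weight loss <20%), from one or two representative experiments.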

[10] = tested on: Mus musculus; assay: Percent median survival time of mice intraperitoneally injected with P388 leukemia was determined from tested at 320 mg/kg at day1 dose to that of control; format: functional; details: route intraperitoneal; in short: as §2
[11] = tested on: Mus musculus; assay: Long-term survivors among 6 mice infected with P388 leukemia, scored on day 60 at 320 mg/kg dose; format: functional
In short: (§3)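 B6D2F1 mice in groups of 6–7 were inoculated ip on day 0 with 10^6 P388 cells. Dihydrochloride salts were dissolved in water and given iv on day 1 or on days 1, 5 and 9. Doses ranged from a low nontoxic dose to a toxic one. Long-term survivors were counted at day 60.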

[12] = tested on: Mus musculus; assay: Percent median survival time of mice injected with B16 melanoma, at a intraperitoneal compound dose of 80 mg/kg
[13] = tested on: Mus musculus; assay: Long-term survivors among 6 mice infected with P388 leukemia, scored on day 60 at 160 mg/kg dose; format: functional; in short: as §3
[14] = tested on: Mus musculus; assay: Long-term survivors among 12 mice infected with P388 leukemia, scored on day 60 at 10 mg/kg dose; format: functional; in short: as §3
[15] = tested on: Mus musculus; assay: Long-term survivors among 18 mice infected with P388 leukemia, scored on day 60 at 40 mg/kg dose; format: functional; in short: as §3
[16] = tested on: Mus musculus; assay: Percent median survival time of mice intraperitoneally injected with P388 leukemia was determined from tested at 40 mg/kg at day1 dose to that of control; format: functional; details: route intraperitoneal; in short: as §2
[17] = tested on: Mus musculus; assay: Long-term survivors among 14 mice infected with B16 melanoma, scored on day 90 at 2.5 mg/kg dose
[18] = tested on: Mus musculus; assay: Percent median survival time of mice intraperitoneally injected with P388 leukemia was determined from tested at 10 mg/kg at day1,5,9 dose to that of control; format: functional; in short: as §2
[19] = tested on: Mus musculus; assay: Percent median survival time of mice injected with P388 leukemia at 240 mg/Kg dose; not tested; format: functional
[20] = tested on: Mus musculus; assay: Percent median survival time of mice injected with B16 melanoma at 80 mg/Kg subcutaneous dose; not tested; format: functional
[21] = tested on: Mus musculus; assay: Long-term survivors among 7 mice infected with P388 leukemia, scored on day 60 at 240 mg/kg dose on day 1; format: functional
In short: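 B6D2F1 mice in groups of 6–7 received 10^6 P388 cells ip on day 0. Dihydrochloride salts dissolved in water were injected iv on day 1 or on days 1, 5 and 9, at three doses and then five. Read-outs were % T/C (median survival treated/control × 100) and long-term survivors on day 60, both at the optimal dose (no toxic death, weight loss <20%).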

[22] = tested on: Mus musculus; assay: Long-term survivors among 7 mice infected with B16 melanoma, scored on day 90 at 240 mg/kg dose on day 1; format: functional
[23] = tested on: Mus musculus; assay: Percent median survival time of mice injected with P388 leukemia at 160 mg/Kg dose; not tested; format: functional
[24] = tested on: Mus musculus; assay: Long-term survivors among 12 mice infected with P388 leukemia, scored on day 60 at 20 mg/kg dose on day 1; format: functional; in short: as §3
[25] = tested on: Mus musculus; assay: Percent median survival time of mice injected with B16 melanoma, at a intraperitoneal compound dose of 5 mg/kg
[26] = tested on: Mus musculus; assay: Long-term survivors among 7 mice infected with B16 melanoma, scored on day 90 at 40 mg/kg dose on day 1, 5, 9; format: functional
[27] = tested on: Mus musculus; assay: Long-term survivors among 12 mice infected with P388 leukemia, scored on day 60 at 10 mg/kg dose on day 1, 5, 9; format: functional; in short: as §3
[28] = tested on: Mus musculus; assay: Percent median survival time of mice injected with P388 leukemia, at a intravenous compound dose of 40 mg/kg
[29] = tested on: Mus musculus; assay: Long-term survivors among 14 mice infected with P388 leukemia, scored on day 60 at 40 mg/kg dose on day 1; format: functional; in short: as §3
[30] = tested on: Mus musculus; assay: Percent median survival time of mice injected with B16 melanoma, at a intraperitoneal compound dose of 2.5-5 mg/kg
[31] = species on record: Mus musculus; assay: Long-term survivors among 14 mice infected with B16 melanoma, scored on day 90 at optimal dose on days 1-9

COc1cccc2c1C(=O)c1c(O)c3c(c(O)c1C2=O)C[C@@](O)(C(=O)CO)C[C@@H]3O[C@H]1C[C@H](N)[C@H](O)[C@H](C)O1 [DOXORUBICIN]
LTS [1]: 4
LTS [2]: 2
T/C [3]: 258%
T/C [4]: 332%
IC50 [5]: 0.0076 µM
T/C [6]: 456%
IC50 [7]: 0.0343 µM

Cc1c2ccnc(C(=O)NCCN(C)C)c2cc2c3cc(OP(=O)(O)OCc4ccccc4)ccc3n(C)c12
LTS [8]: 0
T/C [9]: 111%
T/C [10]: 142%
LTS [11]: 0
T/C [12]: 144%
IC50 [5]: 0.511 µM
LTS [13]: 0
IC50 [7]: 4 µM

Cc1c2c(C(=O)NCCN(C)C)nccc2c(C)c2c1c1cc(O)ccc1n2C
LTS [14]: 9
LTS [15]: 15
T/C [16]: >600%
LTS [17]: 1
IC50 [5]: 0.0034 µM
T/C [6]: 166%
T/C [18]: >600%
IC50 [7]: 0.0134 µM

Cc1c2ccnc(C(=O)NCCN(C)C)c2cc2c3cc(OC(=O)NCCC(=O)O)ccc3n(C)c12
T/C [19]: 109%
T/C [20]: 138%
LTS [21]: 0
IC50 [5]: 0.0787 µM
LTS [22]: 0
IC50 [7]: 0.654 µM
T/C [23]: 109%

Cc1c2ccnc(C(=O)NCCN(C)C)c2cc2c3cc(OC(=O)C4C[C@@H]4c4ccccc4)ccc3n(C)c12 (stereo not given in full)
LTS [24]: 0
T/C [25]: 129%
T/C [3]: 146%
LTS [26]: 0
T/C [4]: 152%
IC50 [5]: 0.0141 µM
LTS [27]: 0
IC50 [7]: 0.0309 µM

Cc1c2c(C(=O)NCCN(C)C)nccc2c(C)c2c1c1cc(OC(=O)CCCCC(=O)O)ccc1n2C
T/C [28]: >600%
LTS [29]: 11
T/C [3]: >600%
T/C [30]: 361%
LTS [31]: 4
IC50 [5]: 0.0063 µM
IC50 [7]: 0.0459 µM
